Assay results: ChEMBL document CHEMBL1122307, “Mitomycin C and porfiromycin analogues with substituted ethylamines at position 7” (J Med Chem, 1983)
Values joined by “and” are separate entries in the source; they are usually repeats but may differ in a detail not shown here. Equal entries are not always repeated.

Key:
P388 [1] = assay: Maximum % T/C with mitomycin C against P-388 murine leukemia cells in mice.; assay type: functional, Mus musculus
Outline: (§1)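 P-388 ascites leukemia, 10⁶ cells implanted ip in female CDF₁ mice. Six mice per dose, with 10 saline-injected controls. A six-mouse mitomycin C group was run at each dose in the same experiment. % T/C = median survival time treated/control × 100 at the optimal dose. MED is the lowest dose giving T/C ≥ 125.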

P388 [2] = assay: Optimal dose required for antitumor activity against P-388 murine leukemia cells in mice.; assay type: functional, Mus musculus; outline: as §1
[3] = Partition coefficient (logP); assay type: physicochemical; conditions: octanol/water
[4] = Therapeutic ratio as optimal dose/minimal effective dose; assay type: ADME; conditions: mouse, p388; read-out: TR
P388 [5] = assay: Minimum effective dose required for antitumor activity against P-388 murine leukemia cells; assay type: functional; conditions: Mus musculus, read-out: MED; outline: as §1
P388 [6] = assay: Maximum % T/C against P-388 murine leukemia cells in mice.; assay type: functional, Mus musculus; outline: as §1
P388 [7] = assay: Leukopenia % change in WBC at optimal dose on 3rd day.; assay type: functional, Mus musculus
L1210 [8] = assay: Optimal dose required for antitumor activity L-1210 leukemia cells in mice.; assay type: functional, Mus musculus
Outline: (§2)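 L-1210 leukemia in mice, run by the standard NCI protocol with one dose on day 1. % T/C is based on survival. Repeated assays are reported as both values.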

L1210 [9] = assay: Maximum % T/C against L-1210 leukemia cells in mice.; assay type: functional, Mus musculus; outline: as §2
L1210 [10] = assay: Minimum effective dose required for antitumor activity against L-1210 leukemia cells in mice.; assay type: functional; conditions: Mus musculus, read-out: MED; outline: as §2
B16 [11] = assay: (§3) Median survival time (% T/C) after ip administration in B-16 melanoma in mice (dose mg/kg/day); assay type: functional, Mus musculus
Outline: (§4)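 B-16 melanoma in mice, run by the standard NCI protocol. Drug given ip on days 1, 4 and 7, ten mice per dose. Read-outs were median survival time as % T/C of controls and average body-weight change in g.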

B16 [12] = assay: Average weight change after ip administration of in B-16 melanoma in mice (dose mg/kg/day); assay type: functional, Mus musculus; outline: as §4
B16 [13] = assay: (§5) Average weight change after ip administration in B-16 melanoma in mice (dose mg/kg/day); assay type: functional, Mus musculus; outline: as §4
B16 [14] = assay: as §5; assay type: functional, Mus musculus; outline: as §4; remark: listed apart in the source
B16 [15] = assay: as §3; assay type: functional, Mus musculus; outline: as §4; remark: listed apart in the source
B16 [16] = assay: as §3; assay type: functional; outline: as §4
B16 [17] = assay: Tumor free survivors on 45th day after ip administration of in B-16 melanoma in mice (dose mg/kg/day); 0
B16 [18] = assay: Tumor free survivors on 45th day after ip administration in B-16 melanoma in mice (dose mg/kg/day); 0
B16 [19] = assay: as §3; assay type: functional; outline: as §4; remark: listed apart in the source
B16 [20] = assay: Average weight change after ip administration inB-16 melanoma in mice (dose mg/kg/day); assay type: functional, Mus musculus
Outline: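 Mice bearing B-16 melanoma were tested under the standard NCI protocol at Arthur D. Little. Compound was injected ip on days 1, 4 and 7, with ten mice per dose. Average body-weight change is reported in g. Alongside it, median survival time was given as % T/C and cures as tumor-free survivors on day 45.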

| SMILES | T/C (P388 [1]) [%] | Dose (P388 [2]) [mg/kg] | logP [3] | selectivity ratio [4] | minimal effective dose (P388 [5]) [mg/kg] | T/C (P388 [6]) [%] | Change in WBC (P388 [7]) [%] | Dose (L1210 [8]) [mg/kg] | T/C (L1210 [9]) [%] | minimal effective dose (L1210 [10]) [mg/kg] | T/C (B16 [11]) | Average weight change (B16 [12]) [g] | Average weight change (B16 [13]) | Average weight change (B16 [14]) [g] | T/C (B16 [15]) [%] | T/C (B16 [16]) | Cures (B16 [17]) | Cures (B16 [18]) | T/C (B16 [19]) [%] | Average weight change (B16 [20]) [g] |
| --- | --- | --- | --- | --- | --- | --- | --- | --- | --- | --- | --- | --- | --- | --- | --- | --- | --- | --- | --- | --- |
| COC12[C@@H]3N[C@@H]3CN1C1=C(C(=O)C(NCCc3ccccc3)=C(C)C1=O)[C@@H]2COC(N)=O (stereo not given in full) | 194 | 25.6 | 2.48 | 16 |  |  |  |  |  |  |  |  |  |  |  |  |  |  |  |  |
| COC12[C@@H]3N[C@@H]3CN1C1=C(C(=O)C(NCCc3ccc(O)c(O)c3)=C(C)C1=O)[C@@H]2COC(N)=O (stereo not given in full) | 233 | 12.8 |  | 1 | 12.8 | 139 |  |  |  |  |  |  |  |  |  |  |  |  |  |  |
| COC12[C@@H]3N[C@@H]3CN1C1=C(C(=O)/C(=N/CCO)C(C)=C1O)[C@@H]2COC(N)=O (stereo not given in full) | 228 | 25.6 | -0.81 | 16 | 1.6 | 228 | -38 |  |  |  |  |  |  |  |  |  |  |  |  |  |
| COC12[C@@H]3N[C@@H]3CN1C1=C(C(=O)/C(=N/CCF)C(C)=C1O)[C@@H]2COC(N)=O (stereo not given in full) | 268 | 6.4 | 0.18 | 16 | 0.4 | >316 |  |  |  |  |  |  |  |  |  |  |  |  |  |  |
| COC(C/N=C1/C(=O)C2=C(C(O)=C1C)N1C[C@H]3N[C@H]3C1(OC)[C@H]2COC(N)=O)OC (stereo not given in full) | 224 | 6.4 |  | 8 | 0.8 | 200 | -44 | 24 | 151 | 6 |  |  |  |  |  |  |  |  |  |  |
| COC12[C@@H](COC(N)=O)C3=C(C(O)=C(C)/C(=N\CCS)C3=O)N1C[C@@H]1[C@H]2N1C (stereo not given in full) | 268 | 25.6 |  | 8 | 3.2 | 179 |  | 48 | 129 | 12 |  |  |  |  |  |  |  |  |  |  |
| CCSCC/N=C1/C(=O)C2=C(C(O)=C1C)N1C[C@H]3N[C@H]3C1(OC)[C@H]2COC(N)=O (stereo not given in full) | 268 | 12.8 | 1.66 | 8 | 1.6 | 205 |  | 24 | 141 | 12 | 190% and 175% and 144% | -1.7 | -1.2 g and -0.8 g |  |  |  |  |  |  |  |
| COC12[C@@H](COC(N)=O)C3=C(C(=O)C(C)=C(NCCCl)C3=O)N1C[C@@H]1[C@H]2N1C (stereo not given in full) | >300 | 51.2 |  | 8 |  |  |  |  |  |  |  |  |  |  |  |  |  |  |  |  |
| COC12[C@@H]3N[C@@H]3CN1C1=C(C(=O)C(NCCCl)=C(C)C1=O)[C@@H]2COC(N)=O (stereo not given in full) | 245 | 12.8 | 0.74 | 8 |  |  | -7 |  |  |  |  |  |  |  |  |  |  |  |  |  |
| COC12[C@@H]3N[C@@H]3CN1C1=C(C(=O)/C(=N/CCS)C(C)=C1O)[C@@H]2COC(N)=O (stereo not given in full) | 181 | 12.8 | 0.63 | 64 | 0.2 | 313 | -35 | 9.6 | 168 | 1.6 | 218% |  | -0.5 g | -0.5 | 190 |  |  |  |  |  |
| COC12[C@@H]3N[C@@H]3CN1C1=C(C(=O)/C(=N/CCN3CCOCC3)C(C)=C1O)[C@@H]2COC(N)=O (stereo not given in full) | 211 | 25.6 |  | 4 | 6.4 | 150 |  | 96 | 132 | 48 |  |  |  |  |  |  |  |  |  |  |
| CCN1CCCC1C/N=C1/C(=O)C2=C(C(O)=C1C)N1C[C@H]3N[C@H]3C1(OC)[C@H]2COC(N)=O (stereo not given in full) | 211 | 12.8 |  | 16 | 0.8 | 217 | -29 |  |  |  |  |  |  |  |  |  |  |  |  |  |
| CCSCC/N=C1/C(=O)C2=C(C(O)=C1C)N1C[C@@H]3[C@@H](N3C)C1(OC)[C@H]2COC(N)=O (stereo not given in full) | 322 | 25 |  | 4 | 6.4 | 200 |  | 48 | 143 | 24 |  |  |  |  |  |  |  |  |  |  |
| COC12[C@@H]3N[C@@H]3CN1C1=C(C(=O)/C(=N/CCN3CCCC3)C(C)=C1O)[C@@H]2COC(N)=O (stereo not given in full) | 211 | 12.8 |  | 32 | 0.4 | 194 | -64 | 5 | 125 | 5 |  |  |  |  |  |  |  |  |  |  |
| COC12[C@@H]3N[C@@H]3CN1C1=C(C(=O)/C(=N/CCc3ccc(O)cc3)C(C)=C1O)[C@@H]2COC(N)=O (stereo not given in full) | 288 | 25.6 |  | 16 | 1.6 | 218 |  | 48 | 125 | 12 |  |  |  |  |  |  |  |  |  |  |
| CC/N=C1/C(=O)C2=C(C(O)=C1C)N1C[C@H]3N[C@H]3C1(OC)[C@H]2COC(N)=O (stereo not given in full) | 322 | 12.8 | 0.35 | 32 | 0.8 | 250 |  |  |  |  |  |  |  |  |  |  |  |  |  |  |
| COC12[C@@H]3N[C@@H]3CN1C1=C(C(=O)/C(=N/CCN)C(C)=C1O)[C@@H]2COC(N)=O (stereo not given in full) | 156 | 3.3 | -0.84 | 8 | 0.4 | 178 |  |  |  |  |  |  |  |  |  |  |  |  |  |  |
| COCC/N=C1/C(=O)C2=C(C(O)=C1C)N1C[C@H]3N[C@H]3C1(OC)[C@H]2COC(N)=O (stereo not given in full) | 268 | 12.8 | -0.12 | 16 | 0.8 | 205 | -57 | 12 | 143 | 6 | 190% | -2 | -0.4 g | -1.7 |  |  |  |  |  |  |
| COC12[C@@H]3N[C@@H]3CN1C1=C(C(=O)C(NCCC#N)=C(C)C1=O)[C@@H]2COC(N)=O (stereo not given in full) | 268 | 6.4 | -0.49 | 16 | 0.4 | 232 | -40 | 12 | 130 | 3 |  |  |  |  |  |  |  |  |  |  |
| COC12[C@@H]3N[C@@H]3CN1C1=C(C(=O)C(NCCN(C)C)=C(C)C1=O)[C@@H]2COC(N)=O (stereo not given in full) | 161 | 12.8 |  | 32 | 0.4 | 233 |  | 12 | 136 | 6 |  |  |  |  |  |  |  |  |  |  |
| COC12[C@@H]3N[C@@H]3CN1C1=C(C(=O)C(N[C@@H]3CC3c3ccccc3)=C(C)C1=O)[C@@H]2COC(N)=O (stereo not given in full) | 233 | 25.6 |  | 16 | 1.6 | 200 |  |  |  |  |  |  |  |  |  |  |  |  |  |  |
| CO[C@@]12[C@H](COC(N)=O)C3=C(C(=O)C(C)=C(N)C3=O)N1C[C@@H]1N[C@@H]12 [MITOMYCIN] |  | 3.2 |  | 16 |  | 161 | -42 | 3 | 124 | 3 |  | -2.2 | -1.1 g |  |  | 160% and 127% | 0 | 0 | 190 | -0.7 |
